Experimental data from PMC11439047 (Nature Communications, 2024).
Substitutions are numbered along the chain they refer to.

How the values were obtained:
P2X1 receptor E282A = molecular target: T1, P2X1 receptor E282A (Homo sapiens, UniProt P51575, E282A); assay: Saturation radioligand binding with [3H]-α,β-methylene ATP
T1 sequence (P51575 1-399 E282A): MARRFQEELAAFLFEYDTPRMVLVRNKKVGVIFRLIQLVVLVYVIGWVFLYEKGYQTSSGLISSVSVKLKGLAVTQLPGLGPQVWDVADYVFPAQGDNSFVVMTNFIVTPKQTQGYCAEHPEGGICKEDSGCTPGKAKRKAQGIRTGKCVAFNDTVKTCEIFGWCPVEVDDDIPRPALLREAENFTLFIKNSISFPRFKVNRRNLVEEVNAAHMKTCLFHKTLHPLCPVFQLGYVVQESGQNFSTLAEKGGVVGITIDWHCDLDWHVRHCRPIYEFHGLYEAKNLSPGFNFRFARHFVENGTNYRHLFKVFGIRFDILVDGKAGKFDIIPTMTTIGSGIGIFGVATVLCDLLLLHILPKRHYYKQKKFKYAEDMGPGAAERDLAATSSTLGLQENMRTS
Method in brief: (§1)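 Whole HEK293 Flp-In T-REx cells stably expressing receptor, tetracycline-induced (150 ng/ml, 2 days), 15,000 cells/well, washed in HEPES binding buffer pH 7.4 with Ca2+/Mg2+. Increasing [3H]-α,β-methylene ATP added, 3 h room temperature with gentle agitation; non-specific binding with 10 μM ATP. Ice-cold 0.9% NaCl washes, scintillation counting (CCPM). Specific binding fitted one-site; values above 300 nM termed not defined.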

P2X1 receptor K136A = molecular target: T2, P2X1 receptor K136A (Homo sapiens, UniProt P51575, K136A); assay: as above
T2 sequence (P51575 1-399 K136A): T1 sequence (P51575 1-399 E282A) with K136A, A282E
Method in brief: as §1

P2X1 receptor D170A = molecular target: T3, P2X1 receptor D170A (Homo sapiens, UniProt P51575, D170A); assay: Saturation radioligand binding with [3H]-α,β-methylene ATP
T3 sequence (P51575 1-399 D170A): T1 sequence (P51575 1-399 E282A) with D170A, A282E

P2X1 receptor L218T = molecular target: T4, P2X1 receptor L218T (Homo sapiens, UniProt P51575, L218T); assay: Saturation radioligand binding with [3H]-α,β-methylene ATP
T4 sequence (P51575 1-399 L218T): T1 sequence (P51575 1-399 E282A) with L218T, A282E
Method in brief: as §1

P2X1 receptor R139P [1] = molecular target: T5, P2X1 receptor R139P (Homo sapiens, UniProt P51575, R139P); assay: as above
T5 sequence (P51575 1-399 R139P): T1 sequence (P51575 1-399 E282A) with R139P, A282E
Method in brief: as §1

P2X1 receptor R292A = molecular target: T6, P2X1 receptor R292A (Homo sapiens, UniProt P51575, R292A); assay: as above
T6 sequence (P51575 1-399 R292A): T1 sequence (P51575 1-399 E282A) with A282E, R292A
Method in brief: as §1

P2X1 receptor R139P [2] = molecular target: T5, P2X1 receptor R139P; assay: Calcium ion influx assay; format: cell-based; conditions: maximal α,β-methylene ATP

Nc1ncnc2c1ncn2[C@@H]1O[C@H](COP(=O)(O)CP(=O)(O)OP(=O)(O)O)[C@@H](O)[C@H]1O [α,β-methylene ATP]
binding affinity compared to WT-P2X1 (P2X1 receptor E282A): similar | binding affinity compared to WT-P2X1 (P2X1 receptor K136A): similar | binding affinity compared to WT-P2X1 (P2X1 receptor D170A): beyond the threshold that could be accurately measured | binding affinity compared to WT-P2X1 (P2X1 receptor L218T): similar | binding affinity compared to WT-P2X1 (P2X1 receptor R139P [1]): reduced | binding affinity compared to WT-P2X1 (P2X1 receptor R292A): reduced | desensitisation rate compared to WT-P2X1 (P2X1 receptor R139P [2]): significantly slowed the desensitisation rate
